Screening results: PubChem, several laboratories
A selection: hits, their analogues and other compounds. The true share with any hit is near 1.8%.
STAT3 inh: IL-6 driven STAT3 reporter inhibitors, primary screen, U3A cells, luciferase, luminescence, MLSCN library; IL-6 STAT3-luciferase reporter; host cell line lacks STAT1; inhibition, % at 5.5 µM; hit rate 0.89% among 190,000;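 active means inhibition above the mean inhibition across all screened compounds plus 3 SD, cut at about 44% in these data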
C8 TRAIL sens: viability loss with TRAIL in NB7+C8 cells, primary screen, TRAIL sensitizer project, cell-based, ATPlite luminescence. inhibition (viability loss, TRAIL sensitization), % at 10 µM. hit rate 1% among 360,000;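 active means compounds causing at least 50% loss of cell viability in the single-dose screen, relative to plate controls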
STAT3 act: IL-6 driven STAT3 reporter potentiators, primary screen, U3A cells, luciferase, luminescence, MLSCN library | IL-6 STAT3-luciferase reporter; 100% = signal with IL-6 EC80 alone | activation (% of control), % at 5.6 µM | hit rate 0.91% among 190,000 | AID 871, 2007;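 active means activation above the screen-wide mean of compound activation plus 3 SD, cut at about 130% in these data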
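Material: STAT3-luciferase reporter U3A cells. Controls: IL-6-treated wells, 100% activation. Read-out: % activation versus median of IL-6-stimulated wells. Probe or stimulus: IL-6 stimulus at 33 ng/mL final. Timing: compound 1 h, then IL-6 6 h at 37 °C. Signal: reporter luminescence signal.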
PPC-1+TRAIL kill: compounds killing PPC-1 cancer cells with TRAIL present, primary screen, TRAIL potentiator project, ATPLite luminescence, uHTS | PPC-1 cells + TRAIL, ATPLite viability luminescence | cell killing (% activity), % at 4 µM or 5 µM | hit rate 0.41% among 220,000 | AID 1443, 2008;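 active means cell killing above 50% in the first pass at 4 µM, then a duplicate retest at 5 µM averaging 50% or more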
STAT1 inh: STAT1 signaling inhibitors, primary screen, cell-based, HTS, luciferase reporter | NIH 3T3 STAT1-luciferase reporter, IFN-gamma, luminescence | inhibition, % at 5.5 µM | hit rate 0.35% among 200,000 | AID 920, 2007;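 active means inhibition above a set limit, the mean inhibition across all tested compounds plus 3 SD, cut at about 34% in these data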
Hits are given with their value; n = inactive; x = no result shown.

SMILES | STAT3 inh | C8 TRAIL sens | STAT3 act | PPC-1+TRAIL kill | STAT1 inh
Cc1ccc(Oc2ccc(NC(=O)c3ccco3)cc2)cc1 | n | n | n | n | n
Cc1csc(C(C#N)C(=O)c2cc3ccccc3o2)n1 (stereo not given) | n | 59 | n | n | n
C=CCn1c(C)cc(C(=O)COC(=O)[C@@H](NC(=O)c2ccccc2Cl)C(C)C)c1C | n | 85 | n | 77 | n
COc1ccc(/C=C/C(=O)c2ccc3c(c2)OCO3)c(OC)c1 | n | 56.3 | n | n | n
CCc1ccc(NC(=O)c2nc(S(=O)(=O)Cc3ccccc3)ncc2Cl)cc1 | x | 96 | x | x | x
COc1cc(/C=C2\COC/C(=C\c3cc(OC)c(OC)c(OC)c3)C2=O)cc(OC)c1OC | x | 72.2 | x | n | x
O=C(Cn1c(O)c(/C=C2\C=Nc3ccccc32)sc1=O)N1CCOCC1 | n | n | 134 | n | n
CSCCC(C(=O)Nc1c(C)cccc1C)n1c(-c2cnc(C)cn2)nc2ccccc21 (stereo not given) | x | n | x | x | x
Cc1ccc2c(c1)C(O)(c1c(C)[nH]c3ccccc13)C(=O)N2 (stereo not given) | n | n | 134 | n | n
O=C(CCl)Nc1cccc(Oc2ccccc2)c1 | n | 87 | n | n | n
Clc1ccc(-c2nc3cc(CN4CCCCC4)ccc3o2)cc1 | x | n | x | x | x
CC1CCN(c2nc3ccc(C(=O)O)cc3s2)CC1 | 109 | n | n | n | 80
CC1(N=Cc2cc(Cl)ccc2O)COP(=O)(NC2CCCC2)OC1 (stereo not given) | x | n | x | x | x
O=C(Nc1ccc2ccccc2c1)c1ccccc1Cl | x | n | x | x | x
Cc1cccc(NC(=O)c2ccc(Cl)nc2)n1 | x | n | x | x | x
O=C(NC(=S)Nc1ccc(Cl)cn1)c1cccs1 | n | 72 | 151 | n | n
Cc1cc2nc3ccc(N(C)C)cc3nc2cc1N | x | 51.5 | x | x | x
O=C(Nc1cnc2ccccc2c1)c1cccc(-n2cnnn2)c1 | n | n | 138 | n | n
CC1(C)N=C(N)N=C(N)N1c1ccccc1 | n | 85 | n | n | n
O=C(Cn1cnc2c(NCc3ccccc3)ncnc21)NCCc1cc2ccccc2[nH]1 | x | n | x | x | x
O=C(O)C(=O)/C(=C\c1ccc(Cl)cc1)c1ccc2ccccc2n1 | n | n | 147 | n | n
Cc1ccc(NC(=O)/C=C2\NC(=O)CS2)cc1 | x | n | x | x | x
C=CC[C@H](CC(=O)N(CCO)Cc1ccccc1)C(=O)N[C@@H](COC(=O)[C@@H](CC=C)Cc1ccc(F)cc1)Cc1c[nH]c2ccccc12 | x | n | x | x | x
O=C(N1CCOCC1)N1CCN(c2nc(-c3ccccc3)cs2)CC1 | n | n | n | n | n
CC(Oc1ccccc1F)C(=O)NNC(=O)CCNC(=O)c1ccco1 (stereo not given) | x | n | x | x | x
SMILES | STAT3 inh | C8 TRAIL sens | STAT3 act | PPC-1+TRAIL kill | STAT1 inh
O=C(N=C1SC2CS(=O)(=O)CC2N1c1cc(Cl)ccc1Cl)C1CCCO1 (stereo not given) | x | n | x | x | x
CC1CCc2nc(NC(=O)C3COc4ccccc4O3)sc2C1 (stereo not given) | 91 | n | n | n | 49
O=C(NCc1ccco1)c1ccc(Cl)cc1[N+](=O)[O-] | x | n | x | x | x
COc1ccc(OCC(=O)N/N=C(\C)c2cccs2)cc1 | x | n | x | n | x
COc1ccc(OCCN2C(=O)c3ccccc3C2=O)cc1 | n | n | n | n | n
Cc1cc(/C=C2\SC(=S)N(Cc3ccco3)C2=O)c(C)n1-c1cccnc1 | n | n | n | n | n
CCC(C)c1ccc(NC(=O)c2ccco2)cc1 (stereo not given) | x | 73 | x | x | x
CCc1nc2ccc(C(=O)Nc3cccc(NS(C)(=O)=O)c3)cn2c1N(C)Cc1nccn1C | x | n | x | x | x
Cc1ccc(Cl)c2c1NC(=O)C2(O)CC(=O)c1ccccc1O (stereo not given) | n | n | 133 | n | n
S=c1[nH]ncn1/N=C/c1ccc(Br)cc1 | n | n | n | n | n
CN(C)c1cccc(CNC(=O)c2csc([C@@H]3C[C@H](O)[C@@H](CO)O3)n2)c1 | x | n | x | x | x
COC(=O)c1ccc(C2=NOC(C)(c3nnc(Cc4ccccc4)o3)C2)cc1 (stereo not given) | x | n | x | x | x
COc1ccc(C2=NOC(C(=O)NCc3ccc(F)cc3)C2)cc1OC (stereo not given) | n | n | 133.5 | n | n
C(=Cc1c[nH]c2ccccc12)c1nccc2ccccc12 | x | 72.7 | x | x | x
Cn1c(-c2ccccc2)cc2onc(-c3ccccc3)c2c1=O | x | 81 | x | x | x
COc1ccc(CC(=O)N(Cc2ccccc2)c2cccc(C)c2)cc1OC | x | n | x | x | x
